Where “and” joins values, the source holds several entries; their conditions need not be identical. Identical values can stand only once. Like-named read-outs stand apart in the source and are kept apart here. Marks after values point to notes of the source that are not given here.
How the values were obtained:
Caco-2 cells = experiment: Caco-2 permeability of remibrutinib; assay type: in vitro ADME; conditions: Caco-2, passive
Procedure, shortened: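 Human Caco-2 cell system, also used to test the compound as a substrate of ATP-binding cassette efflux transporters (P-gp). Passive apparent permeability (Papp, cm/s) was taken from these experiments to predict the fraction absorbed (Fa) in the PBPK model.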

P-gp = P-gp (Homo sapiens, UniProt P08183); experiment: Efflux transporter substrate assessment in Caco-2 cells; assay type: in vitro ADME
[1] = tested on: hepatic uptake transporters; experiment: Cellular uptake in suspensions of cryo-preserved human hepatocytes; assay type: in vitro ADME; conditions: suspended human hepatocytes
human liver microsomes = experiment: Oxidative metabolism kinetics in pooled HLM; assay type: in vitro ADME
CYP3A4 = CYP3A4 (Homo sapiens, UniProt P08684); assay type: in vitro ADME
CYP2C19 = CYP2C19 (Homo sapiens, UniProt P33261); experiment: Recombinant human CYP enzyme kinetics; assay type: in vitro ADME
CYP3A5 = CYP3A5 (Homo sapiens, UniProt P20815); experiment: Recombinant human CYP enzyme kinetics; assay type: in vitro ADME
CYP2B6 = target: T1, CYP2B6 (Homo sapiens, UniProt P20813); experiment: Recombinant human CYP enzyme kinetics; assay type: in vitro ADME
T1 sequence (P20813 1-491): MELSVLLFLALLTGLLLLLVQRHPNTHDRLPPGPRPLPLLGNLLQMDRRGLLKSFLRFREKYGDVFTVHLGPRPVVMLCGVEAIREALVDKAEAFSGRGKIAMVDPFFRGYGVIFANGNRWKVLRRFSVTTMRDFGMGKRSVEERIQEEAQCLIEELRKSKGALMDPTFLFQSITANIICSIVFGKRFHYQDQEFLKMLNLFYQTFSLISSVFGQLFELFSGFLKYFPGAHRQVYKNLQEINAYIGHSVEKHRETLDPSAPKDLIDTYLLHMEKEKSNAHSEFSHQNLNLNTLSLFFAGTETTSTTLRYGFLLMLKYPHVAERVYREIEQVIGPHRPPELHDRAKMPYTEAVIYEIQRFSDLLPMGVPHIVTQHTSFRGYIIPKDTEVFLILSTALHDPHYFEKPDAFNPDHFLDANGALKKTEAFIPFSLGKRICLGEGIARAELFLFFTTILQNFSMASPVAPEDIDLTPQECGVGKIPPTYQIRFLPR

CYP3A4/5 = experiment: Correlation analysis with HLM from 16 individual donors; assay type: in vitro ADME, human
[2] = assay type: in vivo, human; conditions: for Vd: 100 µg; for half-life / Tmax: whole blood; for half-life: t 1/2, arithmetic mean; for Tmax: po
Procedure, shortened: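 Healthy adults, open-label single-sequence three-period crossover. Oral doses: 50 mg alone (day 3, 1 h after 240 ml 10% glucose), 20 mg 1 h after 240 ml grapefruit juice, and 20 mg 1 h after the second ritonavir 100 mg dose. Stable-isotope-labelled i.v. microtracer 100 µg given 2 h post-oral in periods 1 and 3. Blood measured by LC-MS/MS; dose-normalised; mixed-ANOVA geometric mean ratios.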

[3] = Clinical DDI study: safety; assay type: in vivo, human
[4] = Single and multiple ascending dose study, observed PK; assay type: in vivo, human
[5] = DDI trial with CYP450 enzyme substrate cocktail, steady state; ref unpublished data, Schiller, Huth, Schuhler, Drollmann, Kaul, Woessner, et al. 2021; cited from earlier work
[6] = rat in vivo; ref data on file, Novartis; cited from earlier work
[7] = i.v., Period 1 remibrutinib alone day 3, Geo-mean (%CV)
[8] = i.v., Period 3 remibrutinib + ritonavir, Geo-mean (%CV)
[9] = oral, Period 1 alone 50 mg Day 3, Mean (SD)
[10] = oral, Period 2 20 mg + GFJ Day 5, Mean (SD)
[11] = oral, Period 3 20 mg + RTV Day 7, Mean (SD)
[12] = p.o., Period 1 remibrutinib alone, adjusted Geo-mean, 90% CI
[13] = p.o., Period 2 remibrutinib + grapefruit juice, adjusted Geo-mean, 90% CI
[14] = p.o., Period 3 remibrutinib + ritonavir, adjusted Geo-mean, 90% CI
[15] = p.o., grapefruit juice vs alone, Geo mean ratio, 90% CI
[16] = p.o., ritonavir vs alone, Geo-mean ratio, 90% CI

CYP3A4, sequence (P08684 whole entry): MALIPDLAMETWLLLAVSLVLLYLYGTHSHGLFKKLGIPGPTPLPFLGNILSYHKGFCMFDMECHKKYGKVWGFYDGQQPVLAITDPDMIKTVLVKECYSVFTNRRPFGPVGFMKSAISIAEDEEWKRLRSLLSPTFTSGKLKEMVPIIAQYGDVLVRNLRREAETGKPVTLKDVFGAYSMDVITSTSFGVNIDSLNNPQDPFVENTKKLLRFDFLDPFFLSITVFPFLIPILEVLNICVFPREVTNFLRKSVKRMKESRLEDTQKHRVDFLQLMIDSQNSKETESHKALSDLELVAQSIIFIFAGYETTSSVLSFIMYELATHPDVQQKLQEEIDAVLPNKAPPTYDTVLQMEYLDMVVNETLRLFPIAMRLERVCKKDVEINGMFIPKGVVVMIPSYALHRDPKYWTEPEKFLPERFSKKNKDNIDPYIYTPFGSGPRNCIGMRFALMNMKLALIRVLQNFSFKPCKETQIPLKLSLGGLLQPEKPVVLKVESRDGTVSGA
P-gp, sequence (P08183 whole entry): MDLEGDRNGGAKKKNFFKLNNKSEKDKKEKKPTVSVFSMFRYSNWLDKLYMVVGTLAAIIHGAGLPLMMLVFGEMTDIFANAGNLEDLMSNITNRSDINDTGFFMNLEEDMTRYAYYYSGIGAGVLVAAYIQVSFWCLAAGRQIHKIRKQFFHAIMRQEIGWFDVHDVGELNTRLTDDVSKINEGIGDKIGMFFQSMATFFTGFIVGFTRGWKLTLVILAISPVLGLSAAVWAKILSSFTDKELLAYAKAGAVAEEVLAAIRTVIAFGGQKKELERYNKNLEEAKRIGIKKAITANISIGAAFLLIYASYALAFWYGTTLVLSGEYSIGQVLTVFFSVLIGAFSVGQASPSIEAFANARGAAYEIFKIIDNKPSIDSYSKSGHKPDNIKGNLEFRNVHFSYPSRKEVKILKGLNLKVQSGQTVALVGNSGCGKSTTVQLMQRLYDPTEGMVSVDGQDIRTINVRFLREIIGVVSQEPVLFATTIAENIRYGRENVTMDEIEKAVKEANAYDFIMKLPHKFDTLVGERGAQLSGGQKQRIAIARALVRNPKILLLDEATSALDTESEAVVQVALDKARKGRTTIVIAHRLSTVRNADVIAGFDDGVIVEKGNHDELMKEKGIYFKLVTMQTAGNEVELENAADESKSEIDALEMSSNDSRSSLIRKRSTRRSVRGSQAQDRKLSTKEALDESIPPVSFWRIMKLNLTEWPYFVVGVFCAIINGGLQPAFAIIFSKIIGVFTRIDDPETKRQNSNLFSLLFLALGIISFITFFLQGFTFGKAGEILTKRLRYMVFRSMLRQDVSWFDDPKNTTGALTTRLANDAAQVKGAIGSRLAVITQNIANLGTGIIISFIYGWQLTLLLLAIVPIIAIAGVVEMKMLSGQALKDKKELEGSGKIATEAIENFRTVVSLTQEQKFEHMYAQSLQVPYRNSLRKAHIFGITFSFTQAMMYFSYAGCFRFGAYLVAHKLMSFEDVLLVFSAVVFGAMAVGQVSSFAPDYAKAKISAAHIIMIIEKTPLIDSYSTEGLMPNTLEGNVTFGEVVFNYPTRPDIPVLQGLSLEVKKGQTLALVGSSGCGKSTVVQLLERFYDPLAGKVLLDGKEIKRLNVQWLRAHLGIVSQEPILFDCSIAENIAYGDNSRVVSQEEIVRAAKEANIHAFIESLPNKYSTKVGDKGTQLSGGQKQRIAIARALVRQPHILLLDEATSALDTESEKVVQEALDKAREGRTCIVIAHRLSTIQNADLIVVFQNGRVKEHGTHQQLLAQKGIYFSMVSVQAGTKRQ
CYP2C19, sequence (P33261 whole entry): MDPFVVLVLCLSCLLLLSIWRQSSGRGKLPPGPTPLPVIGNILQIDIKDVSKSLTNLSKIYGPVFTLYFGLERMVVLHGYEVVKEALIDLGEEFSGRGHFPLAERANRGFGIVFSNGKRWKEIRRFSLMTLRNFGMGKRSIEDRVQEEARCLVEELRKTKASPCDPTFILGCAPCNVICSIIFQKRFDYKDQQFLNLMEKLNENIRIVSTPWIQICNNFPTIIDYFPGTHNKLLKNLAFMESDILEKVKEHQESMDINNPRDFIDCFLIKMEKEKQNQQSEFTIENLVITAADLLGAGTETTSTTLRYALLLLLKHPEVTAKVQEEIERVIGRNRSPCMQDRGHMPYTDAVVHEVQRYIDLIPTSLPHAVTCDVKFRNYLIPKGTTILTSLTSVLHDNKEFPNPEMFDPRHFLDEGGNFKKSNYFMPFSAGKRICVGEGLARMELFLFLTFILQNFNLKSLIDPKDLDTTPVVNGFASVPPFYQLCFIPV
CYP3A5, sequence (P20815 whole entry): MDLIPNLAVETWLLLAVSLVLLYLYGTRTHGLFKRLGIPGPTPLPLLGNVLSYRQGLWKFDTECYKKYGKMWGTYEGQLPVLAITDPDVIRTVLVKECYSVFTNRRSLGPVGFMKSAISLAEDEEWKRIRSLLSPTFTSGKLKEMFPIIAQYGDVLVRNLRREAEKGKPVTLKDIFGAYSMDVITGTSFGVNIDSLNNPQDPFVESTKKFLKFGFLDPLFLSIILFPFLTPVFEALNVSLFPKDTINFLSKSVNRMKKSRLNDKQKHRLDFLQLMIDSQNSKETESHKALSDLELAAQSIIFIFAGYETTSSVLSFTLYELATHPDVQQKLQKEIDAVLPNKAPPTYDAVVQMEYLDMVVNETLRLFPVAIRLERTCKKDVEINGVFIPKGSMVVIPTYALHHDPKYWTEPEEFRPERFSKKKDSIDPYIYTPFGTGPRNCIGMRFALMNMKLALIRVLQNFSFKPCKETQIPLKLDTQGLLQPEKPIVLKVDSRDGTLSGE

## C=CC(=O)N(C)CCOc1c(N)ncnc1-c1cc(F)cc(NC(=O)c2ccc(C3CC3)cc2F)c1C [remibrutinib]
Caco-2 cells
  passive permeability (Papp): 16.5 10^-6 cm/s
P-gp
  P-gp substrate: identified as a P‐gp substrate
[1]
  uptake clearance with inhibitors of hepatic uptake transporters: not affected
Human liver microsomes
  apparent intrinsic affinity (Kmapp): 5.43 µM
  maximal rate of metabolism (Vmax): 560.7 pmol/min/mg protein
CYP3A4; CYP3A4
  Vmax: 16.3 pmol/min/pmol CYP
CYP3A4; read-out: Km,u, CYP3A4, unbound
  Km: 1.51 µM
CYP2C19
  fm,CYP (contribution to oxidative hepatic metabolism): 1%
CYP3A5
  fm,CYP (contribution to oxidative hepatic metabolism): 0.8%
CYP2B6
  fm,CYP (contribution to oxidative hepatic metabolism): 0.3%
CYP3A4/5; midazolam
  correlation of metabolism rate with CYP3A4/5 activity, R: 0.989
CYP3A4/5; testosterone
  correlation of metabolism rate with CYP3A4/5 activity, R: 0.986
[2]; Observed mean
  F (absolute bioavailability): 33.8 ± 11.5%
[2]; Observed mean, bioavailability in the presence of ritonavir
  F inhibited: 80.9% and 80.9 ± 11.5%
[2]; Observed mean, from grapefruit juice AUC ratio
  Fg: 78.9% and 78.9 ± 15.6%
[2]; Observed, calculated Fa = F/Fg/Fh
  Fa: 86.9% and 86.9^e %
[2]; Observed, calculated Fh = AUCratio,iv/(AUCratio,po * Fg), ritonavir DDI study
  Fh: 49.3^d %
[2]; Observed, from i.v. exposure increase with ritonavir
  fm (CYP3A4): 40%
[2]; calculated
  CYP3A4-mediated hepatic first-pass metabolism (100%-Fh): 50.7%
[2]; calculated / clinically determined values
  product of Fg and Fh: 39%
[2]; human, blood, intravenous
  Vd: 0.81 ± 0.22 L/kg
[2]; human, blood, iv
  Vd: 63.1 L
[2]; human, blood, iv, 0.1 mg
  clearance: 1170 mL/min
[2]; human, in vivo
  systemic CL as share of hepatic blood flow (87 L/h): ~ 80%
[2]; human, oral, 50 mg, remibrutinib alone
  half-life: 6.58 h
[2]; human, oral, with RTV
  half-life: 12.1 h
[2]; human, oral, with grapefruit juice
  half-life: 7.13 h
[2]; human, 50 mg, median, remibrutinib alone
  Tmax: 1 h
[2]; human, 50 mg, minimum-maximum, remibrutinib alone
  Tmax: 0.5 to 2.5 h
[2]; human, median, with RTV
  Tmax: 0.72 h
[2]; human, median, with grapefruit juice
  Tmax: 0.73 h
[2]; human, minimum-maximum, with RTV
  Tmax: 0.5 to 1.5 h
[2]; human, minimum-maximum, with grapefruit juice
  Tmax: 0.5 to 2 h
[2]; [7]
  AUC0-24 h norm by dose: 14.2 (21.8%) h*ng/ml/mg
  AUCinf norm by dose: 14.5 (17.9%) h*ng/ml/mg
  AUClast norm by dose: 13.9 (22.3%) h*ng/ml/mg
[2]; [8]
  AUC0-24 h norm by dose: 23.8 (31.0%) h*ng/ml/mg
  AUCinf norm by dose: 24.8 (33.3%) h*ng/ml/mg
  AUClast norm by dose: 23.5 (31.0%) h*ng/ml/mg
[2]; i.v., ritonavir vs alone
  AUC0-24 h norm by dose, Ratio period 3 / period 1: 1.67
  AUCinf norm by dose, Ratio period 3 / period 1: 1.70
  AUClast norm by dose, Ratio period 3 / period 1: 1.68
  Cmax norm by dose, Ratio period 3 / period 1: 0.89
[2]; [9]
  AUC0-24 h norm by dose: 4.89 ng·h/mL/mg
  Cmax norm by dose: 2.77 ng/mL/mg
[2]; [10]
  AUC0-24 h norm by dose: 6.28 ng·h/mL/mg
  Cmax norm by dose: 3.27 ng/mL/mg
[2]; [11]
  AUC0-24 h norm by dose: 20.3 ng·h/mL/mg
  Cmax norm by dose: 9.00 ng/mL/mg
[2]; [12]
  AUC0-24 h norm by dose: 4.49 (3.83, 5.26) h*ng/ml/mg
  AUCinf norm by dose: 4.66 (3.92, 5.54) h*ng/ml/mg
  AUClast norm by dose: 4.37 (3.73, 5.13) h*ng/ml/mg
  Cmax norm by dose: 2.45 (1.99, 3.02) ng/ml/mg
[2]; [13]
  AUC0-24 h norm by dose: 5.80 (4.95, 6.80) h*ng/ml/mg
  AUCinf norm by dose: 5.98 (4.97, 7.19) h*ng/ml/mg
  AUClast norm by dose: 5.80 (4.93, 6.81) h*ng/ml/mg
  Cmax norm by dose: 3.03 (2.45, 3.75) ng/ml/mg
[2]; [14]
  AUC0-24 h norm by dose: 19.2 (16.4, 22.5) h*ng/ml/mg
  AUCinf norm by dose: 20.1 (16.9, 23.8) h*ng/ml/mg
  AUClast norm by dose: 19.7 (16.7, 23.1) h*ng/ml/mg
  Cmax norm by dose: 8.15 (6.59, 10.1) ng/ml/mg
[2]; [15]
  AUCinf norm by dose, Ratio period 2 / period 1: 1.28 (1.09, 1.51)
  AUClast norm by dose, Ratio period 2 / period 1: 1.33 (1.19, 1.47)
[2]; [16]
  AUCinf norm by dose, Ratio period 3 / period 1: 4.31 (3.76, 4.94)
  AUClast norm by dose, Ratio period 3 / period 1: 4.50 (4.05, 4.99)
[3]; alone, with grapefruit juice, or with RTV, healthy participants
  tolerability: well‐tolerated
[3]; during the trial
  SAEs, deaths, high-grade AEs: No SAEs, deaths, or AEs of high‐grade severity
[3]; except isolated AE of mildly increased white blood cell count in one participant
  clinical laboratory evaluations, vital signs, ECG: no clinically relevant changes
[3]; occurring in 5 [29.4%] participants
  AEs rated grade 1 of all AEs: 13/14
[4]; declining over dose range 10-600 mg (TMDD effect)
  AUC ratio day 12 to day 1: 4.86 to 1.14
[4]; humans
  fractional contribution of renal excretion to elimination: about 1.8%
[5]
  observed AUCtau: 916 ng·h/mL
  observed Cmax: 334 ng/mL
[6]
  excretion of unchanged remibrutinib into the bile: 0.4 % of the dose

— PMC8742645 (Clinical and Translational Science, 2021)
